Converted amounts (≈) assume the structure as drawn. The source made the active and inactive calls. No cut-off for these calls is given here.
Tests used:
[1] = Metabolic stability in bile-duct cannulated Sprague-Dawley rat assessed as parent compound remaining in bile at 3 mg/kg, iv measured over 8 hrs post dose; type: ADME, organism-based; conditions: read-out: Stability
[2] = Protein binding in human plasma at 5 uM after 4 hrs by rapid equilibrium dialysis method; type: ADME, cell-free; conditions: read-out: PPB (converted)
[3] = molecular target: T1, Mitogen-activated protein kinase kinase kinase 8 (Homo sapiens, UniProt P41279); assay: Inhibition of COT in LPS-stimulated human PBMC assessed as reduction in TNFalpha release incubated for 1 hr followed by stimulation with LPS for 4 hrs by HTRF assay
Summary of the method: (§1)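 Primary human PBMCs were stimulated with LPS. Read-outs were pERK, TNFα release, or p65 phosphorylation, each reported as IC50.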

[4] = Metabolic stability in bile-duct cannulated Sprague-Dawley rat assessed as parent compound remaining in feces at 3 mg/kg, iv measured over 8 hrs post dose; type: ADME, organism-based; conditions: read-out: Stability
Summary of the method: (§2)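 Bile-duct cannulated rats dosed in vivo. Parent and metabolites in each matrix were expressed as relative peak areas of the drug-related components detected, at the stated sampling time or collection period post dose.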

[5] = molecular target: T1, Mitogen-activated protein kinase kinase kinase 8; assay: Inhibition of human COT (66 to 395 residues) expressed in Sf21 cells using 5-Fluo-Ahx-AGAGSGQLIDSNleANSFVGTR-NH2 as substrate after 60 mins by caliper microfluidic mobility shift assay
[6] = Metabolic stability in bile-duct cannulated Sprague-Dawley rat assessed as parent compound remaining in urine at 3 mg/kg, iv measured over 8 hrs post dose; type: ADME, organism-based; conditions: read-out: Stability; summary of the method: as §2
[7] = Octanol-water partition coefficient, log P of the compound by shake-flask method; type: physicochemical
[8] = Clearance in wild type Sprague-Dawley rat plasma at 1 mg/kg, iv; type: ADME, organism-based
Summary of the method: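 Male wild-type Sprague–Dawley rats were given 1 mg/kg intravenously. Clearance was derived from plasma.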

[9] = Drug excretion in bile-duct cannulated Sprague-Dawley rat urine at 3 mg/kg, iv; type: ADME, organism-based; conditions: read-out: Drug excretion
[10] = Drug metabolism in human liver S9 fraction assessed as 1-(2-(1-morpholinopropan-2-ylamino)benzo[d]thiazol-6-yl)-8-(pyridin-4-yl)-1H-imidazo[4,5-c][1,7]naphthyridin-4(5H)-one metabolite formation in absence of NADPH after 5 to 120 mins by LC/MS/MS analysis; type: ADME
Summary of the method: (§3)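 Rat or human liver S9 fractions were incubated without NADPH cofactor. Loss of parent and formation of the 4-oxo metabolite M1 were monitored.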

[11] = Drug metabolism in Sprague-Dawley rat liver S9 fraction assessed as 1-(2-(1-morpholinopropan-2-ylamino)benzo[d]thiazol-6-yl)-8-(pyridin-4-yl)-1H-imidazo[4,5-c][1,7]naphthyridin-4(5H)-one metabolite formation in absence of NADPH after 5 to 120 mins by LC/MS/MS analysis; type: ADME; summary of the method: as §3
[12] = Metabolic stability in bile-duct cannulated Sprague-Dawley rat assessed as parent compound remaining in blood at 3 mg/kg, iv measured 1 hr post dose; type: ADME, organism-based; conditions: read-out: Stability
[13] = Drug excretion in bile-duct cannulated Sprague-Dawley rat liver at 3 mg/kg, iv measured 8 hrs post dose; type: ADME, organism-based; conditions: in vivo
[14] = Metabolic stability in Sprague-Dawley rat liver microsomes assessed as parent compound remaining at 5 uM after 1 hr in presence of NADPH by HPLC/MS analysis; type: ADME; conditions: read-out: Stability
[15] = Half life in wild type Sprague-Dawley rat liver microsomes at 5 uM preincubated for 3 mins followed by NADPH addition measured after 1 hr by HPLC/MS analysis; type: ADME
[16] = Metabolic stability in bile-duct cannulated Sprague-Dawley rat assessed as parent compound remaining in blood at 3 mg/kg, iv measured 4 hrs post dose; type: ADME, organism-based; conditions: read-out: Stability; summary of the method: as §2
[17] = Drug excretion in bile-duct cannulated Sprague-Dawley rat feces at 3 mg/kg, iv measured 8 hrs post dose; type: ADME, organism-based; conditions: read-out: Drug excretion
[18] = molecular target: T1, Mitogen-activated protein kinase kinase kinase 8; assay: Inhibition of COT in LPS-stimulated human whole blood assessed as reduction in TNFalpha release incubated for 30 mins followed by stimulation with LPS for 3 hrs by HTRF assay; type: tissue-based
Summary of the method: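 Human whole blood was stimulated with LPS, and TNFα release was measured as IC50.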

[19] = Drug excretion in bile-duct cannulated Sprague-Dawley rat kidney at 3 mg/kg, iv measured 8 hrs post dose; type: ADME, organism-based; conditions: in vivo
[20] = molecular target: T1, Mitogen-activated protein kinase kinase kinase 8; assay: Inhibition of COT in LPS-stimulated human PBMC assessed as reduction in ERK1/2 phosphorylation incubated for 60 mins followed by LPS stimulation for 12 mins by flow cytometric analysis; summary of the method: as §1
[21] = Equilibrium solubility of the compound at pH 4 after 16 hrs by mass spectrometric analysis; type: physicochemical; conditions: buffer
[22] = Equilibrium solubility of the compound at pH 6.8 after 16 hrs by mass spectrometric analysis; type: physicochemical; conditions: buffer
[23] = Drug excretion in bile-duct cannulated Sprague-Dawley rat bile at 3 mg/kg, iv; type: ADME, organism-based; conditions: read-out: Drug excretion
[24] = Dose normalized AUC in wild type Sprague-Dawley rat at 3 mg/kg, po; type: ADME, organism-based; conditions: in vivo
Summary of the method: (§4)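 Pharmacokinetics in male Sprague–Dawley rats, n = 3 per group, after i.v. and p.o. dosing. AUC and Cmax are reported dose-normalized.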

[25] = Tmax in wild type Sprague-Dawley rat at 1 mg/kg, iv or 3 mg/kg, po; type: ADME, organism-based; conditions: in vivo
Summary of the method: (§5)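 Male wild-type Sprague–Dawley rats, n = 3 per group, housed under Swiss animal-welfare conditions (12 h light/dark, 22−24 °C). Each group received separate i.v. and oral doses, with plasma profiles used for PK parameters.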

[26] = AUC (0 to 10.5 hrs) in MSU-induced beagle dog acute synovitis model at 15 mg/kg; type: ADME, organism-based, Canis lupus familiaris; design: time < 10.5 hr, dose 15 mg/kg; conditions: in vivo
Summary of the method: (§6)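 Dog uric acid-induced acute synovitis model. Groups were vehicle, the test article at 5 or 15 mg/kg, and meloxicam at 0.2 mg/kg as positive control. Exposure is reported as AUC over 0–10.5 h.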

[27] = Oral bioavailability in wild type Sprague-Dawley rat at 3 mg/kg; type: ADME, organism-based; conditions: in vivo; summary of the method: as §5
[28] = Dose normalized AUC in beagle dog at 0.3 mg/kg, po fasted 12 hrs prior to compound administration via cassette dosing and fed 2 hrs post dose; type: ADME, organism-based, Canis lupus familiaris; conditions: in vivo
Summary of the method: (§7)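 Pharmacokinetics in Beagle dogs, n = 3 per group, after i.v. and p.o. dosing. AUC and Cmax are reported dose-normalized.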

[29] = Clearance in beagle dog at 0.1 mg/kg, iv or 0.3 mg/kg, po fasted 12 hrs prior to compound administration via cassette dosing and fed 2 hrs post dose; type: ADME, organism-based, Canis lupus familiaris; conditions: in vivo; summary of the method: as §7
[30] = Oral bioavailability in beagle dog at 0.3 mg/kg fasted 12 hrs prior to compound administration via cassette dosing and fed 2 hrs post dose; type: ADME, organism-based, Canis lupus familiaris; conditions: in vivo
Summary of the method: (§8)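 Beagle dogs, n = 3 per group, dosed i.v. and orally. PK parameters were derived from blood/plasma profiles, with exposure values dose-normalized.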

[31] = Dose normalized AUC in beagle dog at 0.1 mg/kg, iv fasted 12 hrs prior to compound administration via cassette dosing and fed 2 hrs post dose; type: ADME, organism-based, Canis lupus familiaris; conditions: in vivo; summary of the method: as §7
[32] = Dose normalized AUC in wild type Sprague-Dawley rat at 1 mg/kg, iv; type: ADME, organism-based; conditions: in vivo; summary of the method: as §4
[33] = system: Canis familiaris; assay: Antiinflammatory activity in MSU-induced beagle dog acute synovitis model assessed as prevention of inflammation-driven lameness at 15 mg/kg, administered once a week 3 hrs post MSU injection measured after 6 hrs post last dose; type: functional, organism-based; conditions: Canis lupus familiaris
Summary of the method: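 Lameness was induced in dogs by uric acid injection into the joint. Treatment was vehicle, test article at 5 or 15 mg/kg, or meloxicam 0.2 mg/kg. Vertical peak force of the affected limb was measured on a force plate while trotting. The read-out was the time after treatment for that force to recover to 60% of the value measured before lameness.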

[34] = Metabolic stability in bile-duct cannulated Sprague-Dawley rat assessed as parent compound remaining in kidney at 3 mg/kg, iv measured over 8 hrs post dose; type: ADME, organism-based; conditions: read-out: Stability; summary of the method: as §2
[35] = Half life in wild type Sprague-Dawley rat liver S9 fraction at 1 uM in absence of NADPH by HPLC/MS analysis
[36] = Half life in beagle dog liver S9 fraction at 1 uM in absence of NADPH by HPLC/MS analysis
[37] = Antiinflammatory activity in human PBMC assessed as inhibition of uric acid induced-IL-1beta formation stimulated with MSU crystals after 3 hrs in presence of ATP; type: functional, cell-based
[38] = Terminal elimination half life in beagle dog at 0.1 mg/kg, iv or 0.3 mg/kg, po fasted 12 hrs prior to compound administration via cassette dosing and fed 2 hrs post dose; type: ADME, organism-based, Canis lupus familiaris; conditions: in vivo, read-out: beta t1/2 (converted); summary of the method: as §8
[39] = Clearance in wild type Sprague-Dawley rat at 1 mg/kg, iv or 3 mg/kg, po; type: ADME, organism-based; conditions: in vivo; summary of the method: as §4
[40] = Terminal elimination half life in wild type Sprague-Dawley rat at 1 mg/kg, iv or 3 mg/kg, po; type: ADME, organism-based; conditions: in vivo, read-out: beta t1/2 (converted); summary of the method: as §5
[41] = Half life in beagle dog liver microsomes at 5 uM preincubated for 3 mins followed by NADPH addition measured after 1 hr by HPLC/MS analysis; type: ADME, Canis lupus familiaris
[42] = Dose normalized Cmax in wild type Sprague-Dawley rat at 1 mg/kg, iv or 3 mg/kg, po; type: ADME, organism-based; conditions: in vivo; summary of the method: as §4
[43] = Dose normalized Cmax in beagle dog at 0.1 mg/kg, iv or 0.3 mg/kg, po fasted 12 hrs prior to compound administration via cassette dosing and fed 2 hrs post dose; type: ADME, organism-based, Canis lupus familiaris; conditions: in vivo; summary of the method: as §7
[44] = AUC (0 to 10.5 hrs) in MSU-induced beagle dog acute synovitis model at 5 mg/kg; type: ADME, organism-based, Canis lupus familiaris; design: time < 10.5 hr, dose 5 mg/kg; conditions: in vivo; summary of the method: as §6
[45] = Metabolic stability in bile-duct cannulated Sprague-Dawley rat assessed as parent compound remaining in liver at 3 mg/kg, iv measured over 8 hrs post dose; type: ADME, organism-based; conditions: read-out: Stability; summary of the method: as §2
[46] = Mean residence time in wild type Sprague-Dawley rat at 1 mg/kg, iv or 3 mg/kg, po; type: ADME, organism-based; conditions: in vivo; summary of the method: as §4
[47] = Mean residence time in beagle dog at 0.1 mg/kg, iv or 0.3 mg/kg, po fasted 12 hrs prior to compound administration via cassette dosing and fed 2 hrs post dose; type: ADME, organism-based, Canis lupus familiaris; conditions: in vivo; summary of the method: as §7

T1 sequence (P41279 whole entry): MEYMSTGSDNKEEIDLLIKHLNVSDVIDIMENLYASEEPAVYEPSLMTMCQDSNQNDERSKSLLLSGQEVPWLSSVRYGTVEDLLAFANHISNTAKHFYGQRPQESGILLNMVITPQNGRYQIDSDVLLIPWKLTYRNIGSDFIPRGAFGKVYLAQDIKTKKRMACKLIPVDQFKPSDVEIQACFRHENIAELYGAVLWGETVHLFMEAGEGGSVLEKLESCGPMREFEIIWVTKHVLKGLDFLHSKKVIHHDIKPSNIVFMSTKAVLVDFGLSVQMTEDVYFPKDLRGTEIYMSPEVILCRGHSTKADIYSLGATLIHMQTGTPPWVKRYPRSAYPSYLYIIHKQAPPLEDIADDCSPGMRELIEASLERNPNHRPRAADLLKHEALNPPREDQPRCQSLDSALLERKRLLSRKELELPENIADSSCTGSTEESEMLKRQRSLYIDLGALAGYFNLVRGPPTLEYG

CC(CN1CCOCC1)Nc1nc2ccc(-n3cnc4cnc5cnc(-c6ccncc6)cc5c43)cc2s1 (stereo unspecified) gave a dose excreted at 8 h [1] of 0%, a fraction unbound at 4 h, 5 µM [2] of 0.02 and an IC50 [3] of 70 nM. The dose excreted at 8 h [4] was 37%, the IC50 [5] was 9 nM and the dose excreted at 8 h [6] was 2%. For the same compound, the logP [7] was 3.3, the clearance [8] was 297 mL/min/kg and the dose excreted [9] was 0.04%. For the same compound, the Drug metabolism [10] was “Metabolite_Detected”, the Drug metabolism [11] was “Metabolite_Detected” and the remaining at 1 h [12] was 49%. For the same compound, the Drug excretion [13] was 0.002 %ID, the remaining at 1 h, 5 µM [14] was 16% and the half-life at 5 µM [15] was < 3 min. It also gave a remaining at 4 h [16] of 20%, a dose excreted at 8 h [17] of 0.33% and an IC50 [18] of 600 nM. For the same compound, the Drug excretion [19] was 0.002 %ID, the IC50 [20] was 80 nM and the solubility thermodynamic at 16 h [21] was > 1000 µM. It also gave a solubility thermodynamic at 16 h [22] of 60 µM (≈ 31.4 µg/mL) and a dose excreted [23] of 0.13%.

With CC(CN1CCOCC1)Nc1ccc2cc(-n3cnc4cnc5cnc(-c6ccncc6)cc5c43)ccc2n1 (racemic) the fraction unbound at 4 h, 5 µM [2] was 0.03, the AUC/dose [24] was 31 nmol·h and the Tmax [25] was 0.3 h. The IC50 [3] was 60 nM, the AUC [26] was 4575 nmol·h and the bioavailability [27] was 26%. The IC50 [5] was 6 nM, the AUC/dose [28] was 957 nmol·h and the clearance [29] was 25 mL/min/kg. For the same compound, the bioavailability [30] was 61%, the logP [7] was 3.3 and the AUC/dose [31] was 1570 nmol·h. For the same compound, the AUC/dose [32] was 119 nmol·h, the Activity [33] was “Active” and the remaining at 8 h [34] was 22%. The half-life at 1 µM [35] was < 5 min, the half-life at 1 µM [36] was > 2 h and the IC50 [37] was 200 nM. For the same compound, the half-life [38] was 3.2 h, the clearance [39] was 277 mL/min/kg and the half-life [40] was 2.1 h. It also gave a half-life at 5 µM [15] of 3 min, a half-life at 5 µM [41] of 0.167 h and a Cmax/dose [42] of 12 nM. It also gave a Cmax/dose [43] of 61 nM, an IC50 [18] of 200 nM and an AUC [44] of 2057 nmol·h. For the same compound, the remaining at 8 h [45] was 28%, the IC50 [20] was 60 nM and the solubility thermodynamic at 16 h [21] was > 1000 µM. It also gave an MRT [46] of 1.2 h, an MRT [47] of 2.4 h and a solubility thermodynamic at 16 h [22] of 136 µM (≈ 70.3 µg/mL).

— ChEMBL document CHEMBL3853320, “Discovery of Imidazoquinolines as a Novel Class of Potent, Selective, and in Vivo Efficacious Cancer Osaka Thyroid (COT) Kinase Inhibitors” (J Med Chem, 2016)
